Assay outcomes: PubChem BioAssay, The Scripps Research Institute Molecular Screening Center
IMP-1 inh = inhibitors of Pseudomonas aeruginosa IMP-1 metallo-beta-lactamase; 290,000 tested, 0.45% active; purified IMP-1, nitrocefin hydrolysis, epi-absorbance fluorescence; inhibition, % at 5.6 µM; AID 1556;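 active = inhibition above the mean plus 3 SD of all compounds in the same screening run, cut at about 4.5% in these data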;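 note: 0% = IMP-1 with DMSO and 100% = DMSO wells lacking enzyme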
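system = purified recombinant IMP-1 beta-lactamase | amount = 0.2 nM IMP-1, as dispensed | medium = HEPES buffer pH 7.1 with ZnSO4 and Brij 35 | times = 25 °C, 15 min preincubation, 25 min reaction | detection = plate fluorescence quenching by hydrolysis product, ex 480/em 530 nm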
VIM-2 inhibitor = inhibitors of Pseudomonas aeruginosa VIM-2 metallo-beta-lactamase; inhibition, % at 5.6 µM; purified VIM-2, nitrocefin hydrolysis, epi-absorbance fluorescence; 290,000 tested, 0.89% active; AID 1527;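 active = inhibition above the mean of all tested compounds plus 3 SD, cutoff set per screening run, cut at about 7.5% in these data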;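 note: red hydrolysis product quenches plate fluorescence so inhibitors raise well fluorescence; 0% = enzyme with DMSO and 100% = DMSO without enzyme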
bovine MsrA act = activators of bovine methionine sulfoxide reductase A; activation, % at 10.6 µM; 360,000 tested, 0.3% active; purified bovine MsrA, absorbance read-out; in the data active = activation above about 7.5%;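 note: 0% = vehicle and 100% = reference activator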
PKA-R1A act = PKA-R1A complex activation | PKA-R1A dissociation, Cy5-IP20 fluorescence polarization; scaled: DMSO 0%, 113 µM cGMP 100% | activation, % at 11.4 µM | 340,000 tested, 0.083% active | AID 504707;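 active = percent activation above the mean of all tested compounds plus 3 SD, cut at about 19% in these data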;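 note: higher means more PKAc released from R1A so a rise in polarization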
MsrA inh = inhibits bovine methionine sulfoxide reductase A; inhibition, % at 15.5 µM; purified bovine MsrA, absorbance read-out; AID 651718; 360,000 tested, 0.75% active; in the data active = inhibition above about 4.5%;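 note: 0% = vehicle wells with enzyme and 100% = reference inhibitor wells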
PKA-R2B act = activates the human PKA-R2B holoenzyme complex | 340,000 tested, 0.079% active | P22694+P31323 | activation, % at 11.4 µM | PKA-R2B holoenzyme dissociation, Cy5-IP20 fluorescence polarization; R2B truncated from residue 108, S112A mutant; 0% DMSO only, 100% 113 µM cGMP;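 active = activation above a cutoff set at the mean over all compounds plus 3 SD, cut at about 18% in these data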;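 note: higher means more holoenzyme dissociation and a rise in polarization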
VIM-2 confirm = VIM-2 inhibition, confirmation assay. 200 tested, 73% active. purified VIM-2 enzyme, nitrocefin absorbance. shares compounds with IMP-1 inh. inhibition, % at 5.6 µM; in the data active = inhibition above about 8%;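 note: 0% = enzyme with vehicle and 100% = no enzyme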
TEM-1 inh 2 = blocks E. coli TEM-1 beta-lactamase, VIM-2 IMP-1 counter-screen; shares compounds with IMP-1 inh; nitrocefin absorbance inhibition; inhibition, % at 5.6 µM; 200 tested, 50% active; AID 2184; in the data active = inhibition above about 0.66%
Target sequence (P62593 whole entry, looked up): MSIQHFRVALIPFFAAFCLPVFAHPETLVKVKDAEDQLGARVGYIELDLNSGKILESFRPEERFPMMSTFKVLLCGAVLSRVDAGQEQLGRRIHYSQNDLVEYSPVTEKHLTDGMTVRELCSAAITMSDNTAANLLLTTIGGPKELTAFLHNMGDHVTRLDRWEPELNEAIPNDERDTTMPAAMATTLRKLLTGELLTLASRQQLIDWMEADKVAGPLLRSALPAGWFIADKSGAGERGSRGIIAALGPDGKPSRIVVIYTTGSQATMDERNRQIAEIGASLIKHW
IMP-1 confirm = confirmation of P. aeruginosa IMP-1 metallo-beta-lactamase inhibitors. purified IMP-1 enzyme, absorbance substrate hydrolysis. inhibition, % at 5.6 µM. shares compounds with IMP-1 inh. AID 2189. 200 tested, 60% active; in the data active = inhibition above about 4.9%;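 note: 0% = enzyme with vehicle and 100% = vehicle without enzyme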
Starred values were filed as active, the others as inactive. Only some compounds are listed: those with a hit (about 2.1% of all), similar ones and a draw of the others.

For CN(C)c1ccc(/C=N/NC(=O)c2ccc(CN3CCOCC3)cc2)cc1Br the results were IMP-1 inh -1, VIM-2 inhibitor -2, bovine MsrA act -14 and MsrA inh 2.
`COc1ccccc1-n1c(SCC(=O)OC(C)C)nc2cccnc21` gave IMP-1 inh 38*, VIM-2 inhibitor 16*, bovine MsrA act -4, PKA-R1A act -2, MsrA inh 1, PKA-R2B act 5, VIM-2 confirm 0, TEM-1 inh 2 -2 and IMP-1 confirm -1.
Screening CCNc1c2c3c(cccc3n(C)c1=O)C(=O)c1ccccc1-2 returned IMP-1 inh 23*, VIM-2 inhibitor 22*, VIM-2 confirm 60*, TEM-1 inh 2 69* and IMP-1 confirm 41*.
`COC(=O)c1cc2c(c3c4cc(F)ccc4n(S(=O)(=O)c4ccc(C)cc4)c13)C(=O)N(Cc1ccc(C(F)(F)F)cc1)C2` gave MsrA inh -1.
Screening Cn1c2ccc(Cl)cc2c2nc3ccccc3nc21 returned IMP-1 inh -4, VIM-2 inhibitor -2, bovine MsrA act -3, PKA-R1A act 0, MsrA inh 1 and PKA-R2B act 2.
For COc1ccc(/C=C2\SC(=O)N(CCNC(=O)Cn3[nH]c(=O)c4ccccc4c3=O)C2=O)cc1 the results were bovine MsrA act -1, PKA-R1A act 2, MsrA inh 1 and PKA-R2B act -7.
`CCn1cc(/C=C/c2cc[n+](C)cc2)c2ccccc21` gave IMP-1 inh 13*, VIM-2 inhibitor 16*, bovine MsrA act -3, PKA-R1A act 4, MsrA inh 1, PKA-R2B act -5, VIM-2 confirm 14*, TEM-1 inh 2 8.0* and IMP-1 confirm 8.3*.
Screening CCc1ccccc1Nc1nc(-c2cccnc2)cs1 returned IMP-1 inh -1, VIM-2 inhibitor 1, bovine MsrA act -12, PKA-R1A act 0, MsrA inh 1 and PKA-R2B act 9.
Screening c1ccc(Nc2ccccc2Nc2ccccn2)nc1 returned IMP-1 inh 50*, VIM-2 inhibitor 32*, bovine MsrA act 0, PKA-R1A act 1, MsrA inh -1, PKA-R2B act 2, VIM-2 confirm 3, TEM-1 inh 2 1.1* and IMP-1 confirm 1.
`CC1(C)CC(=O)C=C(c2ccccc2-c2cccc(C(N)=O)c2)C1=O` gave MsrA inh 2.
`Cn1c(=O)c(NCCc2ccccc2)c2c3c(cccc31)C(=O)c1ccccc1-2` gave IMP-1 inh 36*, VIM-2 inhibitor 37*, bovine MsrA act -1, PKA-R1A act 1, MsrA inh 1, PKA-R2B act 8, VIM-2 confirm 28*, TEM-1 inh 2 64* and IMP-1 confirm 24*.
Screening CCCCNc1c2c3c(cccc3n(C)c1=O)C(=O)c1ccccc1-2 returned IMP-1 inh 28*, VIM-2 inhibitor 23*, bovine MsrA act 0, PKA-R1A act -7, PKA-R2B act -5, VIM-2 confirm 34*, TEM-1 inh 2 53* and IMP-1 confirm 28*.
Screening Cn1c(=O)c(NCCO)c2c3c(cccc31)C(=O)c1ccccc1-2 returned IMP-1 inh 96*, VIM-2 inhibitor 90*, bovine MsrA act -5, PKA-R1A act -5, MsrA inh 1, PKA-R2B act 3, VIM-2 confirm 108*, TEM-1 inh 2 158* and IMP-1 confirm 95*.
CCN1/C(=C\C=C2\C(=O)N(C)C(=S)N2C)Sc2ccccc21 was read as IMP-1 inh -2, VIM-2 inhibitor -1, bovine MsrA act -13, PKA-R1A act 4, MsrA inh 2 and PKA-R2B act 2.
For Cn1c(=O)n(CC(=O)NCC2CCCO2)c(=O)c2c3c(sc21)CCCC3 (stereo unspecified) the results were IMP-1 inh 0, VIM-2 inhibitor 2, bovine MsrA act -2, PKA-R1A act -19, MsrA inh 0 and PKA-R2B act 0.
For Cc1cccc(OCC(=O)OCC(=O)NCC2CCCO2)c1C (stereo unspecified) the results were bovine MsrA act -2, PKA-R1A act 1, MsrA inh 1 and PKA-R2B act -1.
`CC(=O)C1=C(O)C(=O)N(c2cc(C(C)(C)C)on2)C1c1ccc(C(C)C)cc1` (stereo unspecified) gave IMP-1 inh -3, VIM-2 inhibitor -1, bovine MsrA act -4, PKA-R1A act -2 and PKA-R2B act 1.
`Cn1nc(-c2ccc(N3CCCCC3)c(NC(=O)c3ccco3)c2)c2ccccc2c1=O` gave IMP-1 inh -5, VIM-2 inhibitor -3, bovine MsrA act -2, PKA-R1A act -1, MsrA inh 0 and PKA-R2B act 8.
For Cc1csc(NC(=O)C(C)Oc2ccc(Cl)cc2C)n1 (stereo unspecified) the results were bovine MsrA act -2, PKA-R1A act -11, MsrA inh 0 and PKA-R2B act -7.
`CCOC(=O)c1c(C)n(-c2ccc(C)cc2)c2c(C(C(C)=O)C(=O)O)c(Br)c(O)c(O)c12` (stereo unspecified) gave IMP-1 inh 5.4*, VIM-2 inhibitor 7, bovine MsrA act -2, PKA-R1A act -14, MsrA inh 2, PKA-R2B act -15, VIM-2 confirm -1, TEM-1 inh 2 -5 and IMP-1 confirm -4.
`CC(=O)Oc1cc2cccc(OC(C)=O)c(=O)c2c(OC(C)=O)c1OC(C)=O` gave IMP-1 inh 8.9*, VIM-2 inhibitor 7, bovine MsrA act -4, PKA-R1A act 5, PKA-R2B act -10, VIM-2 confirm 2, TEM-1 inh 2 -3 and IMP-1 confirm -2.
Screening Oc1sc(C=Nc2ccccc2)c2ccccc12 returned IMP-1 inh 15*, VIM-2 inhibitor 17*, bovine MsrA act -2, PKA-R1A act -9, MsrA inh 1, PKA-R2B act 9, VIM-2 confirm 23*, TEM-1 inh 2 0 and IMP-1 confirm 4.
`O=C(NCc1ccon1)c1ccc(OC2CCN(CCc3ccccc3)CC2)cc1` gave IMP-1 inh -2, VIM-2 inhibitor -3, bovine MsrA act -2, PKA-R1A act 5, MsrA inh -1 and PKA-R2B act -9.
`c1ccc(-c2nc(NCc3ccco3)c3ccccc3n2)nc1` gave IMP-1 inh 8.8*, VIM-2 inhibitor 15*, bovine MsrA act 0, PKA-R1A act -10, MsrA inh 1, PKA-R2B act -16, VIM-2 confirm 13*, TEM-1 inh 2 -3 and IMP-1 confirm 1.
Screening CC(C)n1cc(/C=C/c2cc[n+](C)cc2)c2ccccc21 returned IMP-1 inh 12*, VIM-2 inhibitor 18*, bovine MsrA act -1, PKA-R1A act -15, MsrA inh 0, PKA-R2B act -4, VIM-2 confirm 14*, TEM-1 inh 2 6.7* and IMP-1 confirm 8.4*.
